Data as given in ChEMBL document CHEMBL3414521, “Discovery of the 2-phenyl-4,5,6,7-Tetrahydro-1H-indole as a novel anti-hepatitis C virus targeting scaffold” (Eur J Med Chem, 2015).
Calls of active or inactive are those of the source. The calls are words filed in the database; no cut-off is given here.

Experiments:
[1] = Selectivity index, ratio of CC50 for human Huh7.5 cells to EC50 for HCV genotype 2a infected in HuH7.5-FGR-JC1_Rluc2A cells; design: species or system Huh-7
Hepatitis C virus [2] = experiment: Antiviral activity against HCV genotype 2a infected in HuH7.5-FGR-JC1_Rluc2A cells at 50 uM by […] luciferase reporter gene assay; type: functional, Hepacivirus hominis; conditions: for inhibition: Hepacivirus hominis
Hepatitis C virus [3] = experiment: Antiviral activity against HCV genotype 2a infected in HuH7.5-FGR-JC1_Rluc2A cells by […]; type: functional, Hepacivirus hominis
[4] = Cytotoxicity against human Huh7.5 cells after 48 hrs by MTS assay; type: cell-based; conditions: huh-7, 48 h
Procedure, shortened: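 Parental Huh7.5 cells grown in DMEM with 10% FCS without G418, 37 °C, 5% CO2; treated at 6–8 doses for 48 h. Viability by MTS bioreduction to formazan; CC50 as concentration halving MTS conversion relative to DMSO controls, mean ± SD of three independent experiments.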

Hepatitis C virus [5] = experiment: Antiviral activity against HCV genotype 1b infected in HuH7/Rep-Feo1b cells at 50 uM by firefly luciferase reporter gene assay; type: functional, Hepacivirus hominis; conditions: for inhibition at 50 µM: Huh-7; for inhibition: Hepacivirus hominis
Procedure, shortened: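 Replicon reporter cells (gt 1b in Huh7/Rep-Feo1b, firefly luciferase; gt 2a in Huh7.5-FGR-JC1-Rluc2A, Renilla luciferase) kept in DMEM with 10% FCS and 0.5 mg/mL G418, 37 °C, 5% CO2. About 1×10^4 cells per well were treated at 50 μM for 48 h in 1.0% DMSO. Luciferase signal was read relative to DMSO-treated cells as % inhibition.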

[6] = system: Hepatitis C virus (isolate Con1); experiment: Inhibition of HCV Con1 genotype 1b C-terminal His-tagged NS3 helicase lacking N-terminal protease using fluorescent DNA as substrate at 500 uM
Procedure, shortened: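 Molecular beacon unwinding assay: 12.5 nM NS3h, 5 nM fluorescent DNA substrate, 1 mM ATP, 25 mM MOPS pH 6.5, 1.25 mM MgCl2, 5% DMSO, 5 µg/ml BSA, 0.01% Tween20, 0.05 mM DTT; compounds up to 500 μM.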

[7] = Inhibition of HCV Con1 genotype 1b C-terminal His-tagged NS3 helicase lacking N-terminal protease using ATP/RNA as substrate after 15 mins by malachite green-based assy; design: species or system Hepatitis C virus (isolate Con1)
Procedure, shortened: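 NS3h (con1 gt 1b, C-terminal His-tag, protease-deleted) at 4 nM with 1 μM polyU RNA (nucleotide), 25 mM MOPS pH 6.5, 1.25 mM MgCl2, 1 mM ATP, 33 µg/ml BSA, 0.07% Tween 20, 0.3 mM DTT, 10% DMSO; started with ATP, 15 min, 37 °C. Phosphate by malachite green, A630. Two-fold series 0.5 mM–0.78 µM, duplicate; variable-slope fit, mean ± SD.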

[8] = Selectivity index, ratio of CC50 for human Huh7.5 cells to EC50 for HCV genotype 1b infected in HuH7/Rep-Feo1b cells; design: species or system Huh-7
Hepacivirus hominis = experiment: Inhibition of recombinant HCV hexa histidine-tagged NS5B Cdelta21 RNA dependent RNA polymerase expressed in Escherichia coli at 50 uM after 60 mins by liquid scintillation counting analysis
Hepatitis C virus [9] = experiment: Antiviral activity against HCV genotype 1b infected in HuH7/Rep-Feo1b cells by firefly luciferase reporter gene assay; type: functional, cell-based, Hepacivirus hominis; conditions: Huh-7
Procedure, shortened: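 Huh7 cells carrying autonomously replicating gt 1b replicon with firefly luciferase reporter; ~1×10^4 cells/well treated 48 h, 1.0% DMSO final. Primary screen at 50 μM; actives titrated over 8–12 quarter-log dilutions. Luciferase signal relative to DMSO-treated controls; EC50 from dose-response curves, mean ± SD of three independent experiments.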

Row | Structure (SMILES) | Ratio CC50/EC50 [1] | inhibition at 50 µM (Hepatitis C virus [2]) [%] | EC50 (Hepatitis C virus [3]) [µM] | CC50 [4] [µM] | inhibition at 50 µM (Hepatitis C virus [5]) [%] | inhibition [6] | IC50 [7] [µM] | Ratio CC50/EC50 [8] | inhibition (Hepacivirus hominis) | EC50 (Hepatitis C virus [9]) [µM] | inhibition (Hepatitis C virus [2]) | inhibition (Hepatitis C virus [5])
1 | Cc1ccc2[nH]c(=O)c(CN(CCc3ccccc3)C(=O)c3ccc(OCCN(C)C)cc3)cc2c1 | >8 | 61 | 24.8 | > 200 | 45 |  |  |  |  |  |  | 
2 | Cc1ccc2[nH]c(=O)c(CN(Cc3ccc(F)cc3)C(=O)c3ccc(NC(=N)N)cc3)cc2c1 |  | 29 |  | > 200 | 54 |  |  |  |  |  |  | 
3 | COc1ccc(CN2CC(C)n3c(nc4cccnc43)C2=O)c(OC)c1 (racemic) |  | 48 |  | > 200 | 45 |  |  |  |  |  |  | 
4 | O=C1CC(c2nc3ccccc3[nH]2)CN1C1CCCCC1 (stereo unspecified) | >13 | 72 | 15.6 | > 200 | 19 |  |  |  |  |  |  | 
5 | COc1ccc(-c2cc3c(n2Cc2ccccc2)CCCC3)cc1 | 28 | 96 | 4.9 | 137 | 99 | inactive | > 1000 | 12 | inactive | 11.8 |  | 
6 | O=C(O)C1CC(=O)N(CCc2c[nH]c3ccccc23)C1 (stereo unspecified) | >4 | 51 | 48.5 | > 200 | 22 |  |  |  |  |  |  | 
7 | CCOC(=O)[C@@H](C)N1C(=O)C(=O)c2ccccc21 | >27 | 85 | 7.3 | > 200 | 19 |  |  |  |  |  |  | 
8 | Cc1nn(Cc2ccccc2)c(C)c1C(=O)O |  |  |  | > 200 | 19 |  |  |  |  |  | inactive | 
9 | Br.CC(=O)[C@]12CCN(Cc3ccccc3)C[C@H]1[C@H](c1ccccc1)NC2 (racemic) | >11 | 76 | 17.4 | > 200 |  |  |  |  |  |  |  | inactive
10 | Nc1ccc(-c2cc3c(n2Cc2ccccc2)CCCC3)cc1 | 13 | 88 | 8.7 | 110 | 66 | inactive | 417 | 9 | inactive | 12.4 |  | 
11 | CCn1cc(-c2ccccc2)c(C(N)=O)c1C | >8 | 66 | 23.6 | > 200 | 49 |  |  |  |  |  |  | 
12 | O=C1CC(c2nc3ccccc3[nH]2)CN1Cc1ccccc1 (stereo unspecified) | >9 | 67 | 21.1 | > 200 |  |  |  |  |  |  |  | inactive
13 | CCn1cc(-c2ccccc2)c(C(=O)O)c1C |  | 36 |  | > 200 |  |  |  |  |  |  |  | inactive
14 | c1ccc(Cn2c(-c3cccnc3)cc3c2CCCC3)cc1 |  | 99 |  | < 25 | 92 |  |  |  |  |  |  | 
15 | C[C@@]12CC3C(=O)N4[C@H](C[C@@]5(C)C(=O)CCCC[C@@H]45)C(=O)N3[C@@H]1CCCCC2=O (mixture of isomers) |  | 28 |  | > 200 |  |  |  |  |  |  |  | inactive
16 | Cc1nc2c(c(C)nn2-c2ccccc2)c(C)c1CCC(=O)O | >17 | 78 | 11.7 | > 200 |  |  |  |  |  |  |  | inactive
17 | Oc1ccccc1-c1cc2c(n1Cc1ccccc1)CCCC2 | 8 | 99 | 6.5 | 48.9 | 96 |  |  | 5 |  | 9.2 |  | 
18 | NC(=O)Cn1c(-c2ccccc2)cc2c1CCCC2 |  | 48 |  | > 200 | 37 |  |  |  |  |  |  | 
19 | Cc1ccc(CN(Cc2cc3cc(C)ccc3[nH]c2=O)C(=O)c2ccc(CN3CCN(C)CC3)cc2)cc1 |  | 99 |  | < 25 | 92 |  |  |  |  |  |  | 
20 | O=C(O)c1cc(-c2ccncc2)nc2ccccc12 |  | 49 |  | > 200 |  |  |  |  |  |  |  | inactive

Row | Structure (SMILES) | Ratio CC50/EC50 [1] | inhibition at 50 µM (Hepatitis C virus [2]) [%] | EC50 (Hepatitis C virus [3]) [µM] | CC50 [4] [µM] | inhibition at 50 µM (Hepatitis C virus [5]) [%] | inhibition [6] | IC50 [7] [µM] | Ratio CC50/EC50 [8] | inhibition (Hepacivirus hominis) | EC50 (Hepatitis C virus [9]) [µM] | inhibition (Hepatitis C virus [2]) | inhibition (Hepatitis C virus [5])
21 | C=CCn1c(-c2ccccc2)cc2c1CCCC2 | 4 | 69 | 32.1 | 119 | 35 |  |  |  |  |  |  | 
22 | COc1ccc(NS(=O)(=O)c2ccc(CN3C(=O)c4ccccc4C3=O)cc2)cc1 | >9 | 60 | 22.5 | > 200 | 39 |  |  |  |  |  |  | 
23 | CC(C)(C)OC(=O)N1CC(=O)[C@]2(C)CCN(Cc3ccccc3)[C@@H]2C1 (relative stereo) | >19 | 98 | 6 | 115 | 73 |  |  | 5 |  | 24.3 |  | 
24 | CC1(CO)CCN2CCCCC21 (racemic) |  | 25 |  | > 200 | 50 |  |  |  |  |  |  | 
25 | CC(C(N)=O)n1c(-c2ccccc2)cc2c1CCCC2 (stereo unspecified) | >10 | 83 | 15.4 | 156 | 50 |  |  |  |  |  |  | 
26 | Cc1ccc2[nH]c(=O)c(CN(Cc3ccccc3)C(=O)c3ccc(NC(=N)N)cc3)cc2c1 |  | 44 |  | > 200 |  |  |  |  |  |  |  | inactive
27 | O=C(O)CCn1c(-c2ccccc2)cc2ccccc21 |  | 54 |  |  | 26 |  |  |  |  |  |  | 
28 | C[C@@]12C[C@@H]3C(=O)Nc4ccccc4C(=O)N3[C@@H]1CCCCC2=O (racemic) |  |  |  | > 200 |  |  |  |  |  |  | inactive | inactive
29 | CC1CN(C(=O)c2ccccc2)c2ccccc2NC1=O (stereo unspecified) | >14 | 77 | 14.1 | > 200 | 21 |  |  |  |  |  |  | 
30 | O=C(O)C1CCCN(S(=O)(=O)c2ccccc2)C1 (racemic) | >7 | 62 | 28.1 | > 200 |  |  |  |  |  |  |  | inactive
31 | Br.CC(=O)N[C@]12CCN(Cc3ccccc3)C[C@H]1[C@H](c1ccccc1)NC2 (racemic) | >41 | 73 | 4.9 | > 200 |  |  |  |  |  |  |  | inactive
32 | CCOC(=O)C(C)n1c(-c2ccccc2)cc2c1CCCC2 (racemic) | 6 | 95 | 13.7 | 84.3 | 74 |  |  | 6 |  | 13.2 |  | 
33 | COC(=O)c1cc(C(=O)O)cc(-c2cc3c(n2Cc2ccccc2)CCCC3)c1 | >5 | 96 | 9.9 | 45.6 | 81 |  |  | >1 |  | 35.8 |  | 
34 | CC(=O)c1cn(CC(=O)O)c2ccccc12 |  | 55 |  | > 200 |  |  |  |  |  |  |  | inactive
35 | CC(=O)N[C@@]12CCN(C(=O)OC(C)(C)C)C[C@@H]1CN(C(=O)OC(C)(C)C)C2 (racemic) |  | 43 |  | > 200 |  |  |  |  |  |  |  | inactive
36 | CCn1cc(C(=O)Nc2ccccc2C(N)=O)c(=O)c2cc(OC)ccc21 | 4 | 65 | 20.6 | 85.6 | 17 |  |  |  |  |  |  | 
37 | COc1cccc(C(=O)Nc2cc(C)nc3ccc(C)cc23)c1 |  | 99 |  | < 25 | 88 |  |  |  |  |  |  | 
38 | Cc1cccc(N2CC(c3nc4ccccc4[nH]3)CC2=O)c1 (stereo unspecified) | >12 | 77 | 17.3 | > 200 | 21 |  |  |  |  |  |  | 
39 | Cc1nn(Cc2ccccc2)c(C)c1CC(=O)O |  | 14 |  | > 200 |  |  |  |  |  |  |  | inactive
40 | O=C(O)c1nn(Cc2ccccc2)c2ccccc12 |  | 46 |  | > 200 |  |  |  |  |  |  |  | inactive
